According to ChEMBL document CHEMBL4177577, “Lipophilic methylene violet analogues as modulators of mitochondrial function and dysfunction” (Bioorg Med Chem, 2017):
Active and inactive are the calls of the source. The calls are words filed in the database; no cut-off is given here.

Assays:
[1] = Induction of mitochondrial membrane potential preservation in human Friedreich's ataxia lymphocytes assessed as JC1 dye monomer level at 5 uM pre-incubated for 16 hrs by JC1 staining based assay (reference value: 10.1%)
[2] = test system: Friedreich's ataxia lymphocyte; assay: Increase in ATP level in human Friedreich's ataxia lymphocytes at 0.1 uM incubated for 24 hrs by luminescence based assay; format: functional, cell-based
In short: (§1)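 Lymphocytes (2×10^5 cells/mL) were treated with compound at final 0.1, 0.5 or 5 μM (DMSO <0.5%) in glucose-free medium (25 mM galactose) for 24 h at 37 °C. Total intracellular ATP was read by a bioluminescence kit and given as % of untreated control. Data are the mean of at least three independent experiments.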

[3] = test system: Friedreich's ataxia lymphocyte; assay: Cytoprotection against rotenone-induced cytotoxicity in human Friedreich's ataxia lymphocytes assessed as increase in cell viability at 0.25 and 2.5 uM pre-incubated for 12 hrs in glucose-free media followed by rotenone challenge for 24 hrs by Live/Dead cell viability assay; format: functional, cell-based
In short: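 FRDA lymphocytes (5×10^5 cells/mL) in glucose-free medium with 25 mM galactose were pretreated with compounds at 37 °C, then exposed to 50 nM rotenone for 24 h. Cells were stained with 0.1 μM calcein AM and 0.2 μM EthD-1 for 15 min at 37 °C and run on flow cytometry (10,000 events). Live cells are given as % of control; two independent runs in duplicate.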

[4] = test system: Friedreich's ataxia lymphocyte; assay: Increase in ATP level in human Friedreich's ataxia lymphocytes at 0.5 uM incubated for 24 hrs by luminescence based assay; format: functional, cell-based
In short: as §1

[5] = test system: Friedreich's ataxia fibroblast (Homo sapiens); assay: Cytoprotection against buthionine sulfoximine-induced cytotoxicity in human Friedreich's ataxia fibroblasts assessed as increase in cell viability at 25 to 1000 nM pre-incubated before buthionine sulfoximine challenge for 48 hrs by Live/Dead cell viability assay
[6] = Reduction in ATP level in human Friedreich's ataxia lymphocytes at 5 uM incubated for 24 hrs by luminescence based assay; format: ADME, cell-based; details: friedreich's ataxia lymphocyte
In short: as §1

[7] = Cytotoxicity in human Friedreich's ataxia lymphocytes assessed as reduction in cell viability at 2.5 uM incubated for 24 hrs by Live/Dead cell viability assay; format: cell-based; details: friedreich's ataxia lymphocyte
In short: (§2)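 FRDA lymphocytes (5×10^5 cells/mL) were kept in glucose-free medium (25 mM galactose) with compound at 37 °C and 5% CO₂ for 24 or 48 h. Cells were washed, stained with 0.1 μM calcein AM (live) and 0.2 μM EthD-1 (dead) for 15 min at 37 °C and analysed by flow cytometry (10,000 events). Duplicates were run in two independent runs.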

[8] = Induction of mitochondrial membrane potential preservation in human Friedreich's ataxia lymphocytes assessed as JC1 dye aggregates level at 5 uM pre-incubated for 16 hrs by JC1 staining based assay (reference value: 69.8%)
[9] = Cytotoxicity in human Friedreich's ataxia lymphocytes assessed as reduction in cell viability at 2.5 uM incubated for 48 hrs by Live/Dead cell viability assay; format: cell-based; details: friedreich's ataxia lymphocyte
In short: as §2

[10] = test system: Friedreich's ataxia lymphocyte; assay: Inhibition of ROS generation in human Friedreich's ataxia lymphocytes at 250 and 2500 nM incubated for 16 hrs by DCFH-DA staining based FACS method; format: functional, cell-based
In short: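 FRDA lymphocytes (GM15850; 5×10^5 cells/mL) were pretreated with compound for 16 h at 37 °C, then exposed to 5 mM diethyl maleate for 80 min to deplete glutathione. Cells were loaded with 10 μM DCFH-DA in PBS with 20 mM glucose for 25 min at 37 °C and DCF was read by flow cytometry (10,000 events). Median fluorescence is given as % of the DEM-treated control; duplicates in two runs.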

[11] = test system: Friedreich's ataxia lymphocyte; assay: Effect on ATP level in human Friedreich's ataxia lymphocytes at 100 nM incubated for 24 hrs by luminescence based assay; format: functional, cell-based
In short: as §1

Bos taurus = organism: Bos taurus; assay: Effect on NADH-ubiquinone oxidoreductase in bovine heart submitochondrial particles assessed as induction of electron flow from complex-1 by measuring NADH oxidation at 5 uM in presence of 50 nM rotenone using NADH and coenzyme Q1 by spectrophotomery
In short: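 Submitochondrial particles (30 μg/mL) were preincubated 5 min at 30 °C with compound in 50 mM phosphate buffer, pH 7.4, with 0.25 M sucrose, 1 mM MgCl₂, 2 μM antimycin A and 2 mM KCN. The reaction was started with 75 μM NADH plus 15 μM coenzyme Q₁, and NADH loss was followed at 340 nm. Values are the mean of two independent experiments in duplicate.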

[12] = test system: Friedreich's ataxia lymphocyte; assay: Effect on ATP level in human Friedreich's ataxia lymphocytes at 100 to 5000 nM incubated for 24 hrs by luminescence based assay; format: functional, cell-based
In short: as §1

Activity (Bos taurus)	Structure (SMILES)	Activity [1]	Activity [2]	Activity [3]	Activity [4]	Activity [5]	Activity [6]	Activity [7]	Activity [8]	Activity [9]	ROS generation inhibition (qualitative) [10]	Activity [11]	Activity [12]
–	CCCCCCCCCCCCCCCN(C)c1ccc2nc3ccc(=O)cc-3sc2c1	14.7%	Active	Active	Active	Dose-dependent effect	Toxic	Non-Toxic	85.2%	Non-Toxic	Dose-dependent effect	–	–
Active	CN(C)c1ccc(C(=C2C=CC(=[N+](C)C)C=C2)c2ccc(N(C)C)cc2)cc1.[Cl-] [GENTIAN VIOLET]	27.3%	–	Active	–	–	–	–	72.6%	–	Active	inactive	–
–	CN(C)c1ccc2nc3ccc(N(C)C)cc3[s+]c2c1.[Cl-] [METHYLENE BLUE ANHYDROUS]	58.1%	–	–	–	–	–	Toxic	41.7%	Toxic	–	–	–
–	CCCCCCCCCCN(CCCCCCCCCC)c1ccc2nc3ccc(=O)cc-3sc2c1	14.3%	–	Active	–	Dose-dependent effect	–	Non-Toxic	85.7%	Non-Toxic	Active	–	inactive
Active	CCCCCCCCCCCCCCCN(CCCC)c1ccc2nc3ccc(=O)cc-3sc2c1	10.6%	Active	Active	Active	Dose-dependent effect	Toxic	Non-Toxic	89.3%	Non-Toxic	Dose-dependent effect	–	–
–	CCCCN(CCCC)c1ccc2nc3ccc(=O)cc-3sc2c1	25.6%	–	Active	–	Dose-dependent effect	–	–	74.2%	Toxic	Active	inactive	–
Active	CN(C)c1ccc2nc3ccc(=[N+](C)C)cc-3sc2c1	–	–	Active	–	–	–	–	–	–	–	inactive	–
–	CCCCCCCCCCCCCCCN(CCCCCCCCCCCCCCC)c1ccc2nc3ccc(=O)cc-3sc2c1	11.7%	–	Active	–	Dose-dependent effect	–	Non-Toxic	88.2%	Non-Toxic	Active	–	inactive
